# Measured values from different studies.
Structure (SMILES),target or system,assay,setting,endpoint,value
CC(C)=CC1NCCc2cc(O)c(O)cc21 (stereo not drawn),,"DPPH scavenging, absorbance","30 min, dark",IC50,54.2 µM
C=CC(=O)ON=C1C=CC(=C(C#N)c2ccccc2)C=C1,Candidozyma auris,"microbial killing, broth dilution",48 h,MFC,16 µg/mL
CCOC(=O)C1=C(CSC2=NCCS2)NC(=O)NC1c1cccc(OC)c1 (stereo not drawn),,DPPH scavenging,,IC50,150 µM
NCC(=O)Nc1ccccc1/N=c1\cc(-c2ccc3c(c2)OCCO3)oc2cc(F)ccc12,MCF7,"cell growth or viability, CCK-8",1 µM,inhibition,-2.78%
O=C(C[C@@H](C(F)F)n1ccc(F)n1)N1CCC(O)(Cn2cnc3c(cnn3-c3ccc(F)cc3)c2=O)CC1,CAPAN-1,"cell growth or viability, SRB","2.222 µM, 5 days",viability,19.8%
CCOC(=O)C1=C(CSC2=NCCS2)NC(=O)NC1c1ccc(F)cc1 (stereo not drawn),,DPPH scavenging,,IC50,157 µM
CC(=O)ON=C1C=CC(=C(C#N)c2ccccc2)C=C1,Candidozyma auris,"microbial growth, broth dilution",48 h,MIC,16 µg/mL
CCCCCCCCCC1NCCc2cc(O)c(O)cc21 (stereo not drawn),,"DPPH scavenging, absorbance","30 min, dark",IC50,62 µM
NCCCC(=O)Nc1ccccc1/N=c1\cc(-c2ccc3c(c2)OCO3)oc2ccccc12,MCF7,"cell growth or viability, CCK-8",1 µM,inhibition,10.2%
CCOC(=O)C1=C(CCl)NC(=O)NC1c1cccc(C)c1 (stereo not drawn),,DPPH scavenging,,IC50,70.7 µM
NCC(=O)Nc1ccccc1/N=c1\cc(-c2ccc3c(c2)OCCO3)oc2ccccc12,MCF7,"cell growth or viability, CCK-8",1 µM,inhibition,-1.21%
CCON=C1C=CC(=C(C#N)c2ccccc2)C=C1,Candidozyma auris,"microbial growth, broth dilution",48 h,MIC,256 µg/mL
CCOC(=O)C1=C(CSC2=NCCS2)NC(=O)NC1c1cccc(Cl)c1 (stereo not drawn),,DPPH scavenging,,IC50,142 µM
C#CCOC(=O)ON=C1C=CC(=C(C#N)c2ccccc2)C=C1,Candidozyma auris,"microbial killing, broth dilution",48 h,MFC,32 µg/mL
CCCCCCCCC1NCCc2cc(O)c(O)cc21 (stereo not drawn),,"DPPH scavenging, absorbance","30 min, dark",IC50,65.3 µM
CS(=O)(=O)NCCC(=O)Nc1ccccc1/N=c1\cc(-c2ccc3nc(N)oc3c2)oc2ccccc12,MCF7,"cell growth or viability, CCK-8",1 µM,inhibition,2%
N#CC(=C1C=CC(=NOC(=O)OCc2ccccc2)C=C1)c1ccccc1,Candidozyma auris,"microbial growth, broth dilution",48 h,MIC,64 µg/mL
CCCCCCCCCCCC1NCCc2cc(O)c(O)cc21 (stereo not drawn),,"DPPH scavenging, absorbance","30 min, dark",IC50,27.9 µM
CCOC(=O)C1=C(CSC2=NCCS2)NC(=O)NC1c1ccc(C(C)C)cc1 (stereo not drawn),,DPPH scavenging,,IC50,190 µM
C#CCON=C1C=CC(=C(C#N)c2ccccc2)C=C1,Candidozyma auris,"microbial killing, broth dilution",48 h,MFC,64 µg/mL
CCOC(=O)C1=C(CCl)NC(=O)NC1c1ccc(F)cc1F (stereo not drawn),,DPPH scavenging,,IC50,117 µM
C[C@H](N)C(=O)Nc1ccccc1/N=c1\cc(-c2ccc3c(c2)OCCO3)oc2c(N)cccc12,MCF7,"cell growth or viability, CCK-8",1 µM,inhibition,7.27%
COc1cccc(C2NCCc3cc(O)c(O)cc32)c1 (stereo not drawn),,"DPPH scavenging, absorbance","30 min, dark",IC50,18.2 µM
CCOC(=O)C1=C(CSC2=NCCS2)NC(=O)NC1c1cccc(C)c1 (stereo not drawn),,DPPH scavenging,,IC50,224 µM
